LEDGF integ inh = blocks HIV-1 LEDGF/p75-dependent DNA integration; hit rate 0.64% among 370,000; AID 743269; inhibition, % at 3.7 µM; TR-FRET IN-LEDGF/p75 DNA integration, Eu/Cy5;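 active = inhibition above the screen-wide mean plus 3 SD, cut at about 13% in these data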;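 also: signal is the Cy5 over europium emission ratio at 671 and 618 nm; 0% = plate median of compound wells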
UHRF1 MBD2 ctr = human UHRF1 methylated DNA binding inhibitors; Q96T88; UHRF1 binding to methylated oligo, TR-FRET; inhibition, % at 4.4 µM; hit rate 0.75% among 370,000; in the data active = inhibition above about 21%;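 also: UHRF1 SRA domain binding a hemimethylated CpG hairpin DNA probe; 0% = median of test compound wells and 100% = reference inhibitor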
Target sequence (Q96T88 whole entry, looked up, the tested form may be a part): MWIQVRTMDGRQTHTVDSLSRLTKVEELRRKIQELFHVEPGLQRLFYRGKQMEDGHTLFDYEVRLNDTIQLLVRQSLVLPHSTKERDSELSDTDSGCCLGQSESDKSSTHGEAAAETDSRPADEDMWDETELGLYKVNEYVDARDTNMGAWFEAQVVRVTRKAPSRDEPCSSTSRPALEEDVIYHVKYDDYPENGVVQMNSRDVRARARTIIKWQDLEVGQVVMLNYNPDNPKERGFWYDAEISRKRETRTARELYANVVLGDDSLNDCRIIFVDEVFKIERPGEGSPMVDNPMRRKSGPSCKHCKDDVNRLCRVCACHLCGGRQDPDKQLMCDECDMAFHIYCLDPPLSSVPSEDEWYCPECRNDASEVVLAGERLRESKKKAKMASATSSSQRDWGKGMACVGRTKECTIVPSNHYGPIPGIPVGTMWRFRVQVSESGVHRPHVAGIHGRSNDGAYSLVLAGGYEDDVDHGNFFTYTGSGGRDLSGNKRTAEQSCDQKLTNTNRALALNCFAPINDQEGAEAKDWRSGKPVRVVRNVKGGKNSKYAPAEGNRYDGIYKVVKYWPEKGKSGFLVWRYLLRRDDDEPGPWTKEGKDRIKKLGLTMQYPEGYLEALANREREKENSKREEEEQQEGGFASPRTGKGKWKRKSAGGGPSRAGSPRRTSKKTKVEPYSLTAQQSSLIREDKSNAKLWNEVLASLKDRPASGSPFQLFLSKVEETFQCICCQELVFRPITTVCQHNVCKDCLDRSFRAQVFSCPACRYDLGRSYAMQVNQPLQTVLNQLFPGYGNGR
MBD2 DNA inh = inhibitors of human MBD2 binding to methylated oligonucleotide. Q9UBB5. TR-FRET. inhibition, % at 4.4 µM. hit rate 0.31% among 370,000. AID 686964; in the data active = inhibition above about 13%
TDP2 inh = TDP2 (human) inhibition, absorbance primary screen | recombinant TDP2, T5PNP hydrolysis, p-nitrophenol absorbance 415 nm | inhibition, % at 12.8 µM | AID 720702 | O95551 | hit rate 0.34% among 370,000;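 active = inhibition above the mean of all tested compounds plus 3 SD, set per campaign, cut at about 25% in these data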;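 also: 0% = DMSO with enzyme and 100% = buffer with substrate but no TDP2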
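Evaluation: % inhibition relative to enzyme-containing and enzyme-free wells. Material: recombinant human TDP2. Benchmarks: enzyme-free and DMSO wells. Timing: enzyme reaction with compound for 2 h at 37 °C. Compound dosing: 12.8 µM only. Measured by: p-Nitrophenol epi absorbance. Reagent: T5PNP substrate at 5 mM, a TopII-DNA adduct mimic. Replication: single well per compound.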
IN multimer act = activates HIV-1 integrase multimerization in LEDGF counter-screen | shares compounds with LEDGF integ inh | TR-FRET HIV-1 integrase multimerization, biochemical | activation, % at 7.7 µM | hit rate 17% among 2,000 | AID 1053131; in the data active = activation above about 8.9%
TR-FRET interf = optically interferes with TR-FRET readout in LEDGF counter-screen. shares compounds with LEDGF integ inh. TR-FRET optical interference counterscreen, HIV-1 IN multimerization. inhibition, % at 7.7 µM. 2,000 tested, under 10 active. AID 1053135;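 active = inhibition above the mean over all tested compounds plus 3 SD, which no compound reached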;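 also: 0% = integrase with antibodies and DMSO and 100% = antibodies without integrase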
IN-LEDGF confirm = confirmation of HIV-1 LEDGF/p75-dependent integration inhibitors; shares compounds with LEDGF integ inh; hit rate 36% among 2,000; inhibition, % at 3.7 µM; TR-FRET LEDGF/p75-dependent HIV-1 integration, biochemical; in the data active = inhibition above about 14%
Numbers without * were called inactive; nt = no result given. Most compounds without a hit are left out; they make up all but 1.6% or so of the library.

SMILES	LEDGF integ inh	UHRF1 MBD2 ctr	MBD2 DNA inh	TDP2 inh	IN multimer act	TR-FRET interf	IN-LEDGF confirm
Cn1nnnc1SCC(=O)N1CCCCC1	-1	20	8	0	nt	nt	nt
CC1=NNC(=O)C1CCC(=O)N/N=C/c1ccc(Cl)cc1 (configuration not stated)	-5	3	1	9	nt	nt	nt
Cc1ccc(/C=C2\Oc3cc(OCC(=O)NN)ccc3C2=O)o1	21*	2	3	1	8	-28	14*
CCN(CC)C(=O)CSc1nc2ccccc2c(=O)n1-c1cccc(OC)c1	2	4	3	-16	nt	nt	nt
Cc1ccc(S(=O)(=O)N2CCN(C(=O)COC(=O)c3cccnc3Cl)CC2)c(C)c1	66*	-2	-7	8	-2	7	1
O=C(CSc1ccccn1)Nc1ccc2c(c1)OCCO2	-1	4	5	-8	nt	nt	nt
C=CCN1C(=O)c2n[nH]c(C)c2C1c1ccc(C)cc1 (configuration not stated)	-1	0	1	-3	nt	nt	nt
COc1ccc2c(c1)c(=O)oc1cc(OCC(=O)N3CCCC(C)C3)ccc12 (configuration not stated)	0	3	-3	-9	nt	nt	nt
NC(=O)c1c(N)[nH]c(C(=O)c2ccccc2)c1-c1ccc2ccccc2c1	0	0	0	8	nt	nt	nt
COc1ccc(CNc2ccc(N3CCOCC3)cc2)cc1	1	2	4	8	nt	nt	nt
COC(=O)c1cc(S(=O)(=O)N2CCCN(C(C)=O)CC2)cn1C	2	-3	0	3	nt	nt	nt
CCCNC(=O)C1(C)CCCN(C(=O)c2cc(C)nn2C(C)(C)C)C1 (configuration not stated)	28*	0	6	2	-4	18	0
O=C(Nc1ccccc1Br)C(=O)N1CCCC1	1	0	-1	7	nt	nt	nt
O=C(NCc1ccco1)c1cc2ccc(O)cc2oc1=O	30*	8	-2	-6	20*	-99	19*
C[C@H](CO)N1C[C@H](C)[C@H](CN(C)C(=O)Nc2cccc(F)c2)Oc2cc(Br)ccc2S1(=O)=O	-1	0	3	4	nt	nt	nt
Cn1c(=O)c2cc(S(=O)(=O)N3CCN(Cc4ccccc4)CC3)ccc2n(C)c1=O	0	1	0	-2	nt	nt	nt
O=C(COC(=O)Cc1ccsc1)NCc1ccc(Cl)cc1	-4	0	5	-8	nt	nt	nt
C=CCCC1CN(Cc2ccc(OC)cc2)S(=O)(=O)c2c(cccc2N(C)S(=O)(=O)c2ccc(C)cc2)O1 (configuration not stated)	89*	-2	0	10	2	-10	-8
O=C(NC(Cc1ccccc1)C(=O)O)/C(=C\c1ccco1)NC(=O)c1ccc(Br)cc1 (configuration not stated)	22*	7	1	-18	0	-2	-2
O=C1C2C(C(=O)N1/N=C/c1cc([N+](=O)[O-])c(O)cc1O)C1C=CC2C12CC2 (configuration not stated)	18*	15	2	-8	7	-37	20*
O=C(CCNS(=O)(=O)c1ccccc1)NNC(=O)C1COc2ccccc2O1 (configuration not stated)	14*	-4	2	-5	0	-2	3
O=C(O)c1cc(-c2ccco2)[nH]n1	15*	12	3	-1	2	-10	4
CN(C)c1ccc(C(=O)NCC2CCN(C(=O)C(=O)c3cccs3)CC2)cc1	-1	-2	-1	-7	nt	nt	nt
Nn1c(SCC(=O)Nc2nccs2)nnc1-c1cc(-c2ccc(Cl)cc2)n[nH]1	0	-2	-1	10	nt	nt	nt
COC(=O)[C@]12C[C@H](CC(=O)NCC34CC5CC(CC(C5)C3)C4)C(=O)N(Cc3ccco3)C1=C[C@H](C(C)(C)C)O[C@@H]2C	-1	0	5	-4	nt	nt	nt
SMILES	LEDGF integ inh	UHRF1 MBD2 ctr	MBD2 DNA inh	TDP2 inh	IN multimer act	TR-FRET interf	IN-LEDGF confirm
COc1cc(C(=O)NC(=S)N(CCc2ccccc2)CCc2ccccc2)cc(OC)c1OC	14*	-6	-2	-4	0	-1	6
Cc1cccc(C(=O)NC(=S)Nc2ccc(N3CCOCC3)cc2)c1	20*	2	-4	9	5	-23	-7
CCOC(=O)/C=C/C(=O)OCC(=O)Nc1cccc(Cl)c1Cl	-2	2	2	-2	nt	nt	nt
COc1ccccc1CCn1cnc(-c2cccc(F)c2)c1CC(C)C	-2	2	2	3	nt	nt	nt
COc1ccc(CC(=O)OC(C)CN2CCCCC2)cc1 (configuration not stated)	15*	1	-5	-8	-1	4	3
O=C1/C(=C\c2ccco2)SC(=S)N1C1CCS(=O)(=O)C1 (configuration not stated)	40*	54*	13	13	6	-31	48*
COc1cccc(-n2c(SCc3cc(=O)oc4cc(O)c(O)cc34)nc3ccccc3c2=O)c1	27*	15	7	-11	14*	-50	72*
O=C(O)CCCNC(=O)/C=C/c1ccco1	38*	58*	11	0	38*	-192	87*
O=C(CCl)Nc1ccc(S(=O)(=O)NC2=NCCCCC2)cc1	17*	4	2	-16	-1	3	-3
O=C(NNC(=O)C1CCN(S(=O)(=O)c2ccc(Cl)cc2)CC1)c1ccc(Cl)cc1	84*	2	-5	4	0	2	6
COc1ccc2[nH]cc(C(C)c3ccccc3O)c2c1 (configuration not stated)	-3	-1	2	8	nt	nt	nt
O=C(Nc1ncc2c(n1)CC(c1ccco1)CC2=O)c1ccco1 (configuration not stated)	13*	10	-3	-9	1	-4	0
CCC(=O)Nc1cccc(NC(=O)c2ccccc2Cl)c1	56*	1	-1	6	1	-4	1
CCOC(=O)[C@]12CCCC3=C1N(CCC3)C(=O)[C@@H](CC(=O)N1CCCC1)C2	-1	1	-5	0	nt	nt	nt
COC(=O)[C@]12C[C@H](CC(=O)N3CCN(C(=O)C4CC4)CC3)C(=O)N(CCC3=CCCCC3)C1=C[C@H](C1CCCC1)O[C@@H]2C	-4	0	7	-1	nt	nt	nt
Oc1cccc(/C=N/Nc2ccc(Cl)nn2)c1	1	-3	4	0	nt	nt	nt
COc1cc(C2C3=C(COC3=O)Oc3cc4c(cc32)OCO4)cc(OC)c1O (configuration not stated)	23*	1	-1	1	0	2	-3
c1ccc(Cn2c(SC3CCCCC3)nnc2-c2cccnc2)cc1	-2	-2	0	4	nt	nt	nt
C=CCN(CC=C)C(=S)NC(=O)c1ccc(-c2ccccc2)cc1	23*	-5	2	3	0	0	17*

From PubChem BioAssay
